# Compound activity deposited in PubChem by several laboratories.
# Hits are enriched below; roughly 27% of the tested compounds scored in any of these assays.
# CYP2C19 inh = inhibitors of human CYP2C19. CYP2C19 Supersomes, luciferin-H EGE luminescence, 30 min. inhibition, % at 5 µM. 21% of 96,000 active. P33261. AID 778;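 active = CYP2C19 inhibition above a set limit at 5 µM in the primary screen, cut at about 50% in these data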;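 also: plate controls were negative control wells for no effect and 2.5 mM tranylcypromine positive control for full effect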
# Target sequence (P33261 whole entry, looked up): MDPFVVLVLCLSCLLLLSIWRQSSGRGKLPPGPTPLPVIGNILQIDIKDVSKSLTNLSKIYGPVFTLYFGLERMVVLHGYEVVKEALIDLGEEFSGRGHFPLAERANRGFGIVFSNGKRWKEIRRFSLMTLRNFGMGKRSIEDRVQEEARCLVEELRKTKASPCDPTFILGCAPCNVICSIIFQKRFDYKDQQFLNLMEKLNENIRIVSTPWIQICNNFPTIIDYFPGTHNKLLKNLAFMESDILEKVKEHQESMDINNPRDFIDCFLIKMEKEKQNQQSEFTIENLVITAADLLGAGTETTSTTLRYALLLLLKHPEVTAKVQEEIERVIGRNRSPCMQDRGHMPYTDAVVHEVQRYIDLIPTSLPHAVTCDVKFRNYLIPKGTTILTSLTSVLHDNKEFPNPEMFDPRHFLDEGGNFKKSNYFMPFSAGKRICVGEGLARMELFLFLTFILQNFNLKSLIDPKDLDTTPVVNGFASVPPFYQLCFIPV
# Cav3 T inh = human Cav3.2 channel inhibition, primary screen; B-score at 10 µM; 4% of 100,000 active; AID 449739; O95180; Cav3.2-expressing cells, Fluo-4 calcium fluorescence FDSS; active compounds read low;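 active = single-dose well whose peak fluorescence ratio is a statistical outlier from its plate by either plate-standardised score or position-corrected B-score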
# CYP2C19 act = cytochrome P450 2C19 (human) activation | P33261 | recombinant CYP2C19, luciferin-H EGE luminescence; active compounds read high; 0 = fully inhibited enzyme, 1 = untreated enzyme | activation factor at 5 µM | 96,000 tested, under 10 active | AID 1025;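 active = activation factor of at least 2 at 5 µM in the primary screen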;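 also: 0 = wells with 2.5 mM tranylcypromine and 1 = vehicle-only wells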
# HIV Rev-RRE inh = HIV Rev-RRE protein-RNA interaction inhibition | P05866 | inhibition, % at 8 µM | AID 704 | Rev peptide-RRE RNA binding, FRET | 0.79% of 97,000 active;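 active = inhibition above the screen-wide mean plus 3 SD, cut at about 35% in these data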;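 also: 0% = median DMSO wells and 100% = median Neomycin B control wells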
# Target sequence (P05866 whole entry, looked up): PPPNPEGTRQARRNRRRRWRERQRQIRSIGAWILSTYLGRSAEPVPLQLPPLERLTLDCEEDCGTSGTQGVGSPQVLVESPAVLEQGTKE
#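 Material: labelled RRE RNA duplex and labelled Rev peptide / Buffer or medium: HEPES pH 7.5 salt buffer with EDTA / Compound dosing: single point, 8 µM final nominal compound concentration / Benchmarks: DMSO low control, neomycin B high control / Timing: 5 min preincubation and 15 min binding, 25 °C / Technique: FRET fluorescence readout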
# CYP2C9 inh = blocks human cytochrome P450 2C9 | CYP2C9 Supersomes, luciferin-H conversion, luminescence | 20% of 96,000 active | P11712 | inhibition, % at 5 µM | AID 777;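 active = blocking of liver enzyme CYP2C9 beyond about 50% at 5 µM, limit read from the data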
# CYP2C9 activ = increases human cytochrome P450 2C9 activity | activation factor at 5 µM | 1.4% of 96,000 active | recombinant CYP2C9, luciferin-H conversion, luminescence; active compounds read high; factor 1 = untreated enzyme, 0 = blocked | P11712;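 active = activation factor of 2 or more for CYP2C9 at a 5 µM dose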;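 also: 0 = sulfaphenazole-blocked wells and 1 = vehicle-only wells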
# * hit, by the source's call; x = no result given.
SMILES,CYP2C19 inh,Cav3 T inh,CYP2C19 act,HIV Rev-RRE inh,CYP2C9 inh,CYP2C9 activ
CCC(OC(=O)c1nsc(Cl)c1Cl)C(=O)NCc1cccs1 (stereo not given),x,-0.47,x,7,x,x
[O-]/[N+](=C\c1ccncc1)c1ccccc1,21,x,0.8,4,19,0.8
COc1ccc(C2NC(=O)N(CCCC(=O)O)C(C)=C2C(=O)OCc2ccccc2)cc1 (stereo not given),x,1.1,x,x,x,x
O=c1c2ccc(Cl)cc2[nH]c(=S)n1Cc1cccnc1,56*,x,0.4,-4,44,0.6
COC(=O)c1sc(NC(=O)CSc2nnnn2-c2cccc(OC)c2)nc1C,x,0.47,x,0,x,x
NC(=O)NC1CCCc2c1[nH]c1ccc(Cl)cc21 (stereo not given),52*,-0.34,0.5,x,94*,0.1
Cc1nc2c(C#N)c(C)[nH]n2c(=O)c1Cc1ccccc1,-9,x,1.1,5,63*,0.4
Cc1ccc(S(=O)(=O)N2CCN(S(C)(=O)=O)CC2)cc1,x,0.21,x,2,x,x
COc1ccccc1NCC(O)Cn1c2ccccc2c2ccccc21 (stereo not given),69*,-1.3,0.3,4,77*,0.2
CCOc1ccc(NC2=NCC(=O)N2Cc2cccs2)cc1,6,-0.046,0.9,3,14,0.9
Cc1nnc(N2CCN(C)CC2)c2nn(-c3ccc(Cl)cc3)c(C)c12,x,x,x,-1,x,x
CCC(C)(C)NC(=O)C(c1ccc(F)cc1)N(Cc1ccco1)C(=O)c1cnccn1 (stereo not given),-6,-0.34,1.1,2,-9,1.1
COc1ccc(NC(=O)CSc2nc(O)c(Cc3ccccc3)c(=O)[nH]2)cc1,-9,-2.9,1.1,-1,0,1
Cc1ccc(S(=O)(=O)CCCS(=O)(=O)c2ccc(C)cc2)cc1,52*,0.49,0.5,-2,38,0.6
COc1ccc2nc(NC(=O)CCc3nc(-c4ccccc4F)no3)sc2c1,27,0.77,0.7,3,48,0.5
Cc1nc2nc(Cc3ccccc3)[nH]n2c(=O)c1Cl,-14,x,1.1,4,69*,0.3
CCc1ccccc1NC(=O)C1C(c2ccccc2)C1(Cl)Cl (stereo not given),45,-7.6*,0.5,12,-17,1.2
Cn1c(SCC(=O)N(C2CCCCC2)C2CCCCC2)nnc1-c1cccs1,47,-0.25,0.5,2,8,0.9
CC(C)(C)OC(=O)NCCc1nnc(S(=O)(=O)Cc2ccc(Cl)cc2Cl)o1,77*,0.38,0.2,10,80*,0.2
CSc1ccc(-c2nnn(CC(=O)NCc3ccccc3)n2)cc1,34,-0.91,0.7,9,33,0.7
O=C(Nc1nnc(CCS(=O)(=O)c2ccc(Br)cc2)s1)c1ccc([N+](=O)[O-])cc1,-8,0.87,1.1,8,-11,1.1
CCn1c(-c2ccccc2Cl)nn(CC(=O)Nc2ccccc2OC)c1=S,91*,0.44,0.1,2,-31,1.3
CC(C)(C)CC(=O)Nc1nnc(C(F)(F)F)s1,x,-0.97,x,7,x,x
COc1ccc(S(=O)(=O)Cc2ccc(C(=O)N3CCN(c4ccccc4F)CC3)o2)cc1,49,-0.54,0.5,9,89*,0.1
CCOC(=O)C1CCN(C(=O)COc2ccc(Cl)cc2)CC1,44,0.12,0.6,1,9,0.9
SMILES,CYP2C19 inh,Cav3 T inh,CYP2C19 act,HIV Rev-RRE inh,CYP2C9 inh,CYP2C9 activ
Cc1ccc(/C=C/C(=O)c2ccc(C)cc2)cc1,x,-0.57,x,3,x,x
Cc1nn(-c2ccccc2)c(N)c1C(O)(CSc1nccn1C)C(F)(F)F (stereo not given),93*,x,0.1,4,87*,0.1
O=C(CCCCCn1c(=S)[nH]c2ccccc2c1=O)N1CCOCC1,30,0.26,0.7,8,19,0.8
Oc1c(C(Nc2nc3ccccc3s2)c2ccco2)ccc2cccnc12 (stereo not given),34,-3.1,0.7,-3,73*,0.3
CC(C)c1cc(N2CCN(C(=O)c3ccco3)CC2)n2c(nc3ccccc32)c1C#N,63*,1.8,0.4,12,74*,0.3
CC(C(=O)OCn1nnc2ccccc2c1=O)N1C(=O)c2ccccc2C1=O (stereo not given),-7,-1,1.1,-1,-7,1.1
S=C(NCCSCc1c(Cl)cccc1Cl)Nc1ccccc1,44,-5.8*,0.6,-1,48,0.5
Cc1nc2cc(NC(=O)NCCC3=CCCCC3)ccc2o1,26,0.025,0.7,2,20,0.8
Nc1n[nH]c2c1C1(CCCCC1)Cc1ccccc1-2,58*,0.028,0.4,x,33,0.7
C=CCOc1ccc(CNn2c(C)n[nH]c2=S)cc1OC,61*,0.37,0.4,2,10,0.9
CCN(CC)S(=O)(=O)c1ccc(Nc2nc3ccccc3n3nnnc23)cc1,23,x,0.8,x,63*,0.4
Brc1ccc(NC2=Nc3ccccc3CC2)cc1,52*,-3.3,0.5,4,28,0.7
Cc1cc2nncn2c(Cc2ccccc2)n1,26,0.041,0.7,x,6,0.9
CCCN(CCC)Cc1c(C(=O)OCC)nnn1-c1nonc1N,0,0.1,1,2,19,0.8
CC1(C)CC(=O)C2=C(C1)c1c(ccc3ccccc13)NC2c1ccc(Br)o1 (stereo not given),75*,-1.4,0.3,13,96*,0
COc1ccc2[nH]c(=O)c(CN(Cc3nnnn3Cc3ccccc3)CC3CCCO3)cc2c1 (stereo not given),32,-0.4,0.7,3,35,0.7
Cc1cccc(OCc2nc(-c3nonc3N)no2)c1C,66*,-0.93,0.3,x,28,0.7
Cc1ccc(C2c3c(-c4ccccc4O)n[nH]c3C(=O)N2Cc2ccncc2)cc1 (stereo not given),41,0.78,0.6,2,34,0.7
O=S(=O)(NCC(c1cccnc1)N1CCN(c2ccccc2F)CC1)c1cccs1 (stereo not given),86*,0.86,0.1,9,66*,0.3
COc1ccc(-n2c(Cc3cccs3)nnc2SCC(=O)Nc2ccc3c(c2)OCCO3)cc1,56*,-6.8*,0.4,8,61*,0.4
Cc1ccc(CNC(=O)CSc2nc3ccsc3c(=O)n2NC(=O)c2ccccc2)cc1,4,1.2,1,1,64*,0.4
O=C(c1ccccc1Oc1ccccc1)N1CCN(c2ccccc2)CC1,96*,-3.3,0,8,98*,0
Cc1scc(C(=O)N2CCN(S(C)(=O)=O)CC2)c1-c1ccccc1,97*,0.12,0,3,34,0.7
